Test results published in PMC3822768 (Bioorganic & medicinal chemistry, 2013).

Key:
Format in all cases: cell-based, Human
cancer cell lines = experiment: MTT growth inhibition assay, summary over the cancer cell line panel; details: 48 h; for cytotoxicity against the cancer cell lines: MTT
HL-60 cells = experiment: Hoechst 33258 staining; details: HL-60, 0.25-1.0 µM, 24 h
Summary of the method: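 HL-60 cells seeded at 1×10⁵ per well and incubated 24 h with test compound at 0.25, 0.5 and 1.0 µM. After phase-contrast imaging, nuclei stained with Hoechst 33258 (5 µg/mL, 10 min), washed twice with PBS and fixed in 4% PFA/PBS for 10 min at 25 °C. Apoptotic chromatin condensation or fragmentation assessed; fluorescence at ex 365/em 460 nm.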

H460 cells [1] = experiment: Hoechst 33258 staining; details: H460, 1.0-5.0 µM, 24 h
Summary of the method: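 H460 cells plated at 5×10⁴ per well and exposed to test compound at 1.0, 2.5 and 5.0 µM for 24 h. Cells photographed under phase contrast, then stained with 5 µg/mL Hoechst 33258 for 10 min, washed twice in PBS and fixed in 4% PFA/PBS for 10 min at 25 °C. Nuclei scored for chromatin condensation or fragmentation; fluorescence read at ex 365/em 460 nm.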

H460 cells [2] = experiment: Cell cycle analysis by propidium iodide staining and flow cytometry, H460; details: H460, 1.0, 2.5, 5.0 µM, 24 h
Summary of the method: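 After 24 h exposure to test compound at 1.0, 2.5 or 5.0 µM, H460 cells were washed in PBS and fixed overnight in 70% ice-cold ethanol at −20 °C. They were then stained in the dark for 30 min with 0.1% Triton X-100, 0.2 mg/mL RNase and 20 µg/mL propidium iodide. DNA content was measured by flow cytometry and histograms were modelled for phase distribution.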

[3] = system: cyclin B1, CDK1, caspase 3 in H460 cells; experiment: Western blot of cyclin B1, CDK1 and caspase 3, H460; details: H460, 24 h
Summary of the method: (§1)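 Cells grown in RPMI-1640 with 10% FBS at 37 °C, 5% CO₂, then treated with test compound at graded concentrations for 24 h. Harvested cells lysed on ice for 30 min and spun at 12,000 g for 20 min. Protein quantified by Bradford, denatured in Tris-HCl pH 6.8/DTT/SDS loading buffer, run on 10% SDS-PAGE and transferred to nitrocellulose. Detection by chemiluminescence, with β-actin as loading control.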

[4] = system: cyclin B1, CDK1, caspase 3 in HL-60 cells; experiment: Western blot of cyclin B1, CDK1 and caspase 3, HL-60; details: HL-60, 24 h
Summary of the method: as §1

## O=c1cc(-c2ccccc2)c2cc3c(cc2[nH]1)OCO3 [Compound 12a, 6,7-Methylenedioxy-4-phenylquinolin-2(1H)-one]
Cancer cell lines
  cytotoxicity against the cancer cell lines: poor cytotoxicity

## COc1ccc(-c2cc(=O)[nH]c3cc4c(cc23)OCO4)c(OC)c1 [Compound 12e, 6,7-Methylenedioxy-4-(2,4-dimethoxyphenyl)quinolin-2(1H)-one]
HL-60 cells
  apoptotic morphology by Hoechst 33258 staining: typical apoptotic characteristics
H460 cells [1]
  apoptotic morphology by Hoechst 33258 staining: typical apoptotic characteristics
H460 cells [2]
  percentage of G2/M cells: increased
[3]
  CDK1 protein expression level: increased in a concentration-dependent manner
  caspase 3 cleavage (17 kDa): induced caspase 3 cleavage
[4]
  CDK1 protein expression level: decreased in a concentration-dependent manner
  caspase 3 cleavage (17 kDa): induced caspase 3 cleavage
  cyclin B1 protein expression: transient increase followed by a decrease

## COc1cc(-c2cc(=O)[nH]c3cc4c(cc23)OCO4)cc(OC)c1OC [Compound 12k, 6,7-Methylenedioxy-4-(3,4,5-trimethoxyphenyl)quinolin-2(1H)-one]
Cancer cell lines; Homo sapiens, read-out: IC50 range over cancer cell lines
  IC50: 0.93 to 7.6 µM

## O=c1cc(-c2ccccc2F)c2cc3c(cc2[nH]1)OCO3 [Compound 12l, 4-(2-Fluorophenyl)-6,7-methylenedioxyquinolin-2(1H)-one]
Cancer cell lines
  cytotoxicity against the cancer cell lines: weak cytotoxicity

## O=c1cc(-c2cccc(F)c2)c2cc3c(cc2[nH]1)OCO3 [Compound 12m, 4-(3-Fluorophenyl)-6,7-methylenedioxyquinolin-2(1H)-one]
Cancer cell lines
  cytotoxicity against the cancer cell lines: weak cytotoxicity

## O=c1cc(-c2ccc(F)cc2)c2cc3c(cc2[nH]1)OCO3 [Compound 12n, 4-(4-Fluorophenyl)-6,7-methylenedioxyquinolin-2(1H)-one]
Cancer cell lines
  cytotoxicity against the cancer cell lines: weak cytotoxicity
